The sample as a whole holds a higher share of hits than the screen did.
WNV NS2B-NS3 inh – blocks West Nile virus NS2B-NS3 protease activity. P06935. WNV NS2B-NS3 protease, fluorogenic substrate Ex360/Em465; stronger effect = lower value. z-score (test concentration not listed). 65,000 tested, 0.18% active; in the data active = z-score below about -3
D1 allo mod – allosterically modulates the human D1 dopamine receptor. P21728. HEK293 D1, CRE-luciferase, dopamine EC30 potentiation; actives deviate in either direction. B-score at 10 µM. 58,000 tested, 5.9% active. AID 641;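 active = luminescence count or its row- and column-corrected plate score outside the 99.7% band of the plate's sample wells, on either side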
Target sequence (P21728 whole entry, looked up): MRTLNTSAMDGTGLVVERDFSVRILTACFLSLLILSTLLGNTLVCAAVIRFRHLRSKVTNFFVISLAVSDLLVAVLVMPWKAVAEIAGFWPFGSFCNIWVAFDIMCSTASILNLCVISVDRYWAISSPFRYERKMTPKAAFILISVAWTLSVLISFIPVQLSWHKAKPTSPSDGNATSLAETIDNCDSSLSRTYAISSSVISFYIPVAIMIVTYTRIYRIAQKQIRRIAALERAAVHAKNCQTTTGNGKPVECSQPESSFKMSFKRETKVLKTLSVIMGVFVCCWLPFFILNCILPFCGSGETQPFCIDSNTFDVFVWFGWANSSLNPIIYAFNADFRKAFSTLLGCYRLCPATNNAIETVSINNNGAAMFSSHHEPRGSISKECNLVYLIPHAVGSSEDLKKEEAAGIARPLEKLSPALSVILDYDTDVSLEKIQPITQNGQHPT
AP complement – orthogonal test for alternative complement pathway inhibitors. inhibition, % at 5 µM. 62,000 tested, 0.08% active. Human serum alternative complement pathway, LPS-coated ELISA, C3 deposition; tested in compound mixtures;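 active = inhibition above 30% in each of the two pooled mixtures holding the compound, so the lower value exceeds 30%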;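 also: 0% = serum in Mg-EGTA without compound and 100% = EDTA serum blank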
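Test system – human serum alternative complement pathway, C3 deposition on LPS-coated wells · Buffer or medium – diluted human serum in Mg2+-EGTA GVB++ · Compound dosing – 5 µM each compound, pools of ten, 50 µM per pool · Schedule – 1 h serum-compound exposure at 37 °C · Measured by – Anti-C3 ELISA, OD 450 nm · Read-out basis – percent inhibition of C3 deposition onto LPS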
hDAT+cocaine – human DAT dopamine uptake with cocaine, either direction; LLC-PK1 hDAT cells, [14C]-dopamine uptake with cocaine IC80; actives deviate in either direction; B-score at 10 µM; 110,000 tested, 1.3% active; AID 449768;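 active = Z score or B-score, a plate-position-corrected score, falls beyond the plate's 99.7% confidence bounds, in either direction; inactive = both scores lie inside the 99.7% bounds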;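 also: scored against the spread of the other compound wells on the same plate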
D1 mod confirm – confirmation of human D1 dopamine receptor allosteric modulators; AID 642; HEK293 D1 CRE-luciferase, dopamine EC30 potentiation; stronger effect = higher value; shares compounds with D1 allo mod; luminescence at 10 µM; 2,200 tested, 88% active;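 active = luminescence in either of two replicates above the same-plate mean plus 3 SD of the low-dose dopamine control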
D1 ag no DA – activates D1 CRE-luciferase signal without dopamine present | AID 646 | luminescence at 10 µM | shares compounds with D1 allo mod | HEK293 D1 CRE-luciferase, luminescence, no dopamine; stronger effect = higher value | 1,900 tested, 0.8% active; in the data active = luminescence above about 3900
Isoprot counter – counter-screen for D1 modulators: isoproterenol response in HEK293 cells | shares compounds with D1 allo mod | HEK293 D1 CRE-luciferase, isoproterenol EC30 counter-screen; stronger effect = higher value | luminescence at 10 µM | 2,200 tested, 63% active | AID 647;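 active = luminescence in either replicate above plate mean of wells with a partly effective reference agonist dose plus 3 SD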;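 also: isoproterenol raises cAMP through native beta-adrenoceptor Gs so signal bypasses D1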
* marks the source's active call; other numbers are inactive results; · = not tested or not shown.

SMILES	WNV NS2B-NS3 inh	D1 allo mod	AP complement	hDAT+cocaine	others
C=C(C)[C@@]12OC3(c4ccccc4)O[C@@H]1C1[C@@H]4O[C@]4(CO)[C@@H](O)[C@]4(O)C(=O)C(C)=C[C@H]4[C@@]1(O3)[C@H](C)[C@H]2OC(=O)/C=C/C=C/c1ccccc1 (some centres undefined)	·	·	·	-6.3*
CCN1CCN(Cc2ccc(C)cc2)CC1	-0.19	-0.19	5	-0.67
CCN(CC)C1=NC(=[N+](CC)CC)c2ccccc21	·	·	·	-3*
O=C(C(Cc1ccccc1)NS(=O)(=O)c1ccc(F)cc1)N1CCC2(CC1)OCCO2 (centres undefined)	0.25	0.014	11	-0.00019
CCOP(=O)(OCC)C(NC(=O)C(Cl)Cl)C(Cl)(Cl)Cl (centres undefined)	·	·	·	-1.3
COC(=O)C1C2c3ccccc3OC1(C)N=c1s/c(=C/c3cn(C)nc3C)c(=O)n12 (centres undefined)	-1.2	-4.2*	14	0.47
CC(C)(C)c1ccc(S(=O)(=O)N2CC3CC(C2)c2cccc(=O)n2C3)cc1 (centres undefined)	·	·	·	2.4*
C[C@@H]1O[C@@H](O[C@H]2C[C@@H](O)[C@]3(CO)[C@H]4[C@H](O)C[C@]5(C)[C@@H](C6=CC(=O)OC6)CC[C@]5(O)[C@@H]4CC[C@]3(O)C2)[C@H](O)[C@H](O)[C@H]1O	·	·	·	-6.6*
O=C(CCCOc1ccc(Cl)cc1Cl)N1CCC2(CC1)OCCO2	-0.51	6.6*	1	-0.4	D1 mod confirm=8848*;D1 ag no DA=1464;Isoprot counter=4488*
CNCCCc1ccccc1	·	·	·	0.0065
CNC(=O)Oc1ccc2c(c1)C(=O)c1ccccc1CO2	·	·	·	0.51
COC(=O)C1=C(c2ccc(S(C)(=O)=O)cc2)C[C@@H]2CC[C@H]1N2C(=O)NCc1cccc2ccccc12	·	·	·	0.74
COc1ccc(OCC(=O)N2CCN(Cc3c[nH]c4ccccc34)CC2)cc1	-1	-0.38	4	4.3*
CCN1CCN(C(c2cccs2)C(C)NC(=O)Oc2ccccc2)CC1 (centres undefined)	·	·	·	0.14
C[C@H]1O[C@@H](O[C@H]2[C@@H](O)C[C@H](O[C@H]3[C@@H](O)C[C@H](O[C@H]4CC[C@@]5(C)[C@H](CC[C@@H]6[C@@H]5CC[C@]5(C)[C@@H](C7=CC(=O)OC7)CC[C@]65O)C4)O[C@@H]3C)O[C@@H]2C)C[C@H](O)[C@@H]1O	·	·	·	-7.2*
O=C(NC1CCCCC1)[C@@H]1CC=C[C@@H]2CCN(Cc3ccccc3)C(=O)[C@@H]21	·	·	·	0.9
O=C(NCC(c1cccnc1)N1CCN(c2ccccc2F)CC1)Oc1ccccc1 (centres undefined)	0.38	-1.6	-5	0.11
CCOC(=O)c1c(C)n(Cc2ccccc2)c2ccc(OCC(O)CN3C(=O)CNC3=O)cc12 (centres undefined)	2.5	10*	-10	1.7	D1 mod confirm=22384*;D1 ag no DA=1552;Isoprot counter=5668*
CC(C)(C)P(=O)(c1ccncc1)N1CCCC1 (centres undefined)	0.7	-0.16	0	6.2*
Cc1ccc(-c2nc3ccccc3c(=O)n2-c2ncccc2C)cc1	·	·	·	0.32
CC(C)C/C(=N/O)c1c[nH]c2ccccc12	·	·	·	4.2*
CCC(=NCCCN(CC)CC)c1c(O)n(-c2ccccc2)c(=O)[nH]c1=O	-0.75	-0.22	36*	1.6
COc1ccc(N2CCN(C(CNC(=O)Oc3ccccc3)c3cccnc3)CC2)cc1 (centres undefined)	-7.2*	-0.56	·	1.2
CNCC1(c2ccccc2)CCCC1	·	·	·	-7.4*
COP(=O)(OC)C(O)C(Cl)(Cl)Cl (centres undefined)	-3.4*	-0.72	6	·
SMILES	WNV NS2B-NS3 inh	D1 allo mod	AP complement	hDAT+cocaine	others
O=C(N/N=C1/CN2CCC1CC2)c1cc2ccccc2cc1O	·	·	·	-8.2*
CN1CC[C@@H](c2ccc(F)cc2)[C@H](COc2ccc3c(c2)OCO3)C1	·	·	·	-0.6
CNCCc1ccc(OC)c(OC)c1	·	·	·	0.36
CCOC(=O)c1c(C)c(P(=S)(N2CCOCC2)N2CCOCC2)n(C)c1C	-0.06	0.87	-11	0.42
Cc1ccc(OP(=O)(O)Oc2ccc(C)cc2)cc1	·	·	·	0.63
CC(C)Sc1nnc([C@@H](N)Cc2ccccc2)o1	·	·	·	-1.5
COc1ccc(C(O)CNC(C)C)c(F)c1OC (centres undefined)	·	·	·	-0.047
Cn1ncnc2c(=O)n(C)c(=O)nc1-2	-0.47	-6.5*	13	-1.2
CCCCCCOc1ccc(CN2CCN(C)CC2)cc1	0.61	-3.5*	-7	-0.36
CN1CCN(C(=O)COc2ccc(-c3nc4ccccc4s3)cc2)CC1	-0.21	-4.4*	16	1.8
O=C(Cc1ccccc1)N1CCN(Cc2c[nH]c3ccccc23)CC1	-1.2	0.039	42*	0.4
CS(=O)(=O)c1ccc(C2=C(c3ccccc3)C(=O)OC2)cc1	·	·	·	-0.099
Cn1c(O)c(C=NCCCNC2CCCCC2)c(=O)n(C)c1=O	0.17	·	·	-0.017
CCOc1cc(-c2nc3c(C)cccn3c2NCC2CCCO2)ccc1O (centres undefined)	1.2	-0.078	10	1.1
CCNCC1(c2ccc(OC)c(OC)c2)CCCC1	-4.8*	0.55	5	0.39
CC1(C)CN=C(Nc2ccc(F)c(F)c2)S1	0.81	12*	12	0.069	D1 mod confirm=25280*;D1 ag no DA=1544;Isoprot counter=4564*
CC/C(=C\C=C\[C@@H]1C=C[C@@H]2CCC[C@H]2[C@@H]1C(=O)c1ccc[nH]1)[C@@H]1O[C@@H]([C@@H](C)C(=O)O)CC[C@@H]1C	·	·	·	-4*
CC(C)NS(=O)(=O)c1ccc(OCC(=O)N2CCN(C)CC2)cc1	-0.42	-0.076	14	1.9
CC(=NCC1CCCO1)c1c(O)n(C)c(=O)n(C)c1=O (centres undefined)	0.33	-0.62	0	-0.25
O=C(COc1ccccc1)N1CCN(Cc2c[nH]c3ccccc23)CC1	-0.46	-0.78	10	0.031
CCOC(=O)c1c(C)n(Cc2ccc3c(c2)OCO3)c2ccc(O)cc12	·	·	·	0.46
CCN(CC)CCCN=C(C)c1c(O)n(-c2ccccc2)c(=O)[nH]c1=O	1	-0.092	-19	0.83
Cn1c(O)c(C=NCCN2CCN(C(=O)c3ccccc3)CC2)c(=O)n(C)c1=O	-0.41	-7.4*	23	-0.74
N#Cc1ccc(N2CCNCC2)c(F)c1	-1.2	-1.3	14	-0.43
CC1=CC(C)C(COC(N)=O)(COC(N)=O)C(C)C1 (centres undefined)	1.4	-1.4*	14	-0.06
Nc1ccccc1C(=O)OCCOc1ccccc1	0.16	-4.4*	19	-0.26
CCCCCCn1c(O)c(C=NC2CCN(Cc3ccccc3)CC2)c(=O)[nH]c1=O	-0.0085	-3*	11	-0.18

Assay outcomes: PubChem BioAssay, several laboratories
